The target of the test is Neuromedin-B receptor (Homo sapiens, UniProt P28336). The test can be described thus: Displacement of [125I]-(D-Tyr0)NMB from human neuromedin B receptor transfected in HEK293 cells. A digest of the protocol:
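Whole-cell competition binding used 1 × 10⁶ HEK293 cells stably transfected with hNMBR, with 150 pM ¹²⁵I-[D-Tyr0]NMB (2200 Ci/mmol), in DMEM for 1 h at room temperature. Bound ligand was separated by filtration and total bound counts were measured. Day-to-day standard error was <30%; well-to-well variability was <10%.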
Chain of Neuromedin-B receptor (P28336 whole entry): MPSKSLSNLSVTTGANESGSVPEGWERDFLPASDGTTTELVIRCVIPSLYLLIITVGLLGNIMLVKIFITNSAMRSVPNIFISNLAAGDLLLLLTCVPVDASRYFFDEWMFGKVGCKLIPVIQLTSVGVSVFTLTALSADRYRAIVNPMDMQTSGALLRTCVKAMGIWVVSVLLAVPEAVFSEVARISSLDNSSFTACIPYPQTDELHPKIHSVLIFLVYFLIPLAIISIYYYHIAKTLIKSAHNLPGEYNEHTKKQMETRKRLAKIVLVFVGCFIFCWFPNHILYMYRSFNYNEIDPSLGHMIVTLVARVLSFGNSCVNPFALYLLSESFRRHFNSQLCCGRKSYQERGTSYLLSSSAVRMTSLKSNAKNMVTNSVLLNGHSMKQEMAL
Turning to `Cc1ccc2c(c1)NC(c1ccccc1C(F)(F)F)C1C(=O)CC(C)(C)CC1=N2` (configuration not stated) [3,3,8-trimethyl-11-(2-(trifluoromethyl)phenyl)-2,3,4,5,10,11-hexahydro-1H-dibenzo[b,e][1,4]diazepin-1-one], the IC50 worked out at 250 nM.

For `CSc1ccccc1C1Nc2cc(C)ccc2N=C2CC3(CCCC3)CC(=O)C21` (configuration not stated) [8'-methyl-11'-(2-(methylthio)phenyl)-4',5',10',11'-tetrahydrospiro[cyclopentane-1,3'-dibenzo[b,e][1,4]diazepin]-1'(2'H)-one], the IC50 came out at 250 nM. Molecule `Cc1ccc2c(c1)NC(c1c(F)cccc1Cl)C1C(=O)CCC1=N2` (configuration not stated) [10-(2-chloro-6-fluorophenyl)-7-methyl-2,3,9,10-tetrahydrobenzo[b]cyclopenta[e][1,4]diazepin-1(4H)-one] had an IC50 of 10000 nM. Against the preceding molecule, the IC50 is about 40-fold higher. As for `Cc1ccc2c(c1)NC(c1c(F)cccc1Cl)C1C(=O)CC3(CCCC3)CC1=N2` (configuration not stated) [11'-(2-chloro-6-fluorophenyl)-8'-methyl-4',5',10',11'-tetrahydrospiro[cyclopentane-1,3'-dibenzo[b,e][1,4]diazepin]-1'(2'H)-one], the IC50 amounted to 280 nM. Consider `CC1(C)CC(=O)C2C(=Nc3ccc(C#N)cc3NC2c2c(F)cccc2Cl)C1` (configuration not stated) [11-(2-chloro-6-fluorophenyl)-3,3-dimethyl-1-oxo-2,3,4,5,10,11-hexahydro-1H-dibenzo[b,e][1,4]diazepine-8-carbonitrile], for which the IC50 was 1300 nM. For `CC1(C)CC(=O)C2C(=Nc3ccc(C(N)=O)cc3NC2c2c(F)cccc2Cl)C1` (configuration not stated) [11-(2-chloro-6-fluorophenyl)-3,3-dimethyl-1-oxo-2,3,4,5,10,11-hexahydro-1H-dibenzo[b,e][1,4]diazepine-8-carboxamide], the IC50 was found to be 10000 nM. This IC50 is about 7.7-fold higher than that of the molecule before. `CC1(C)CC(=O)C2C(=Nc3ccc(C(=O)O)cc3NC2c2c(F)cccc2Cl)C1` (configuration not stated) [11-(2-chloro-6-fluorophenyl)-3,3-dimethyl-1-oxo-2,3,4,5,10,11-hexahydro-1H-dibenzo[b,e][1,4]diazepine-8-carboxylic acid] showed an IC50 of 10000 nM.

Regarding `CC1(C)CC(=O)C2C(=Nc3ccc(OC(F)(F)F)cc3NC2c2c(F)cccc2Cl)C1` (configuration not stated) [11-(2-chloro-6-fluorophenyl)-3,3-dimethyl-8-(trifluoromethoxy)-2,3,4,5,10,11-hexahydro-1H-dibenzo[b,e][1,4]diazepin-1-one], the IC50 turned out to be 1300 nM. Molecule `CC1(C)CC(=O)C2C(=Nc3ccc(O)cc3NC2c2c(F)cccc2Cl)C1` (configuration not stated) [11-(2-chloro-6-fluorophenyl)-8-hydroxy-3,3-dimethyl-2,3,4,5,10,11-hexahydro-1H-dibenzo[b,e][1,4]diazepin-1-one] displayed an IC50 of 10000 nM.

As to `Cc1ccc2c(c1)NC(c1ccccc1Cl)C1C(=O)CC(C)(C)CC1=N2` (configuration not stated) [11-(2-chlorophenyl)-3,3,8-trimethyl-2,3,4,5,10,11-hexahydro-1H-dibenzo[b,e][1,4]diazepin-1-one], the 50% inhibitory concentration (IC50) amounted to 280 nM. On to `Cc1ccc2c(c1)NC(c1ccccc1F)C1C(=O)CC(C)(C)CC1=N2` (configuration not stated) [11-(2-fluorophenyl)-3,3,8-trimethyl-2,3,4,5,10,11-hexahydro-1H-dibenzo[b,e][1,4]diazepin-1-one], for which the concentration for half-maximal inhibition (IC50) stood at 1300 nM. The molecule `Cc1ccc2c(c1)NC(c1ccccc1C(F)(F)F)C1C(=O)CC3(CCCC3)CC1=N2` (stereo not drawn) [(-)-8'-methyl-11'-(2-(trifluoromethyl)phenyl)-4',5',10',11'-tetrahydrospiro[cyclopentane-1,3'-dibenzo[b,e][1,4]diazepin]-1'(2'H)-one] registered an IC50 of 96 nM. Against the preceding molecule, the IC50 is about 14-fold lower.

For the origin of these results see BindingDB's records for doi:10.1016/j.bmcl.2009.05.124 (Amgen, 2009).
